Bioassay records from PubChem.
MEKK2mut PB1 HTS – MEK5 binding signal on mutant MEKK2 PB1, primary screen, biochemical, multiplex bead flow cytometry, Alexa488-MEK5 | Alexa488-MEK5 binding to MEKK2 mutant | percent response, % at 10 µM | 290,000 tested, 0.35% active; in the data active = percent response above about 24%, passing the limit was not always enough
HCV NS3 hel inh – inhibitors of HCV NS3 helicase, primary screen, biochemical, Cy5 molecular beacon fluorescence; Hepatitis C virus NS3 helicase; NS3 helicase DNA unwinding; inhibition, % at 10.9 µM; 290,000 tested, 0.56% active; AID 1800, 2009;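 active = inhibition above the mean of all tested compounds plus 3 SD, set per campaign, cut at about 35% in these data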;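 note: 0% = DMSO wells and 100% = thioflavine S control wells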
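Assay system – hepatitis C virus NS3 helicase domain fragment enzyme · Buffer or medium – MOPS pH 6.5, MgCl2, DTT, Tween20, BSA · Reagent – Cy5/quencher beacon DNA duplex and ATP to start · Compound – single 10.9 µM dose · Timing – 1 h at 25 °C · Technique – Cy5 beacon fluorescence read at start and 1 h · Measure – % inhibition of unwinding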
T cruzi inh – inhibitors of intracellular T. cruzi growth, primary screen, luminescence, NIH3T3 host cells; inhibition, % (concentration not given with the values); AID 1885, 2009; T. cruzi beta-gal in NIH3T3, 90 h; 300,000 tested, 1.4% active;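 active = mean inhibition across valid replicates above about 55%, limit read from the data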;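 note: signal also drops with host cell toxicity which is not excluded here; 0% = plate median of DMSO wells and 100% = zero luminescence signal; higher percent means less beta-gal luminescence so fewer parasites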
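Assay system: NIH/3T3 fibroblasts plus reporter T. cruzi. Amount: NIH/3T3 cells, 5,000 per well. Buffer or medium: DMEM, 2% fetal bovine serum. Doses: compound pinned at 50 nL/well, DMSO. Schedule: ≥90 h infection period, 3 h prior cell attachment. Signal: luminescent β-galactosidase signal after 60 min lysis. Read-out: parasite load inhibition, %.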
DNA FID counter-1 – compounds displacing fluorescent DNA intercalator, primary screen, artefact control for HCV NS3 helicase inhibitor project, biochemical, FID fluorescence | DNA fluorescent intercalator displacement | inhibition, % at 7.9 µM | 290,000 tested, 0.17% active | AID 1845, 2009;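 note: 0% = vehicle and 100% = reference compound; higher means more ethidium bromide displaced from hairpin DNA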
MEKK2 WT-MEK5 – modulators of MEK5 binding to wildtype MEKK2, primary screen, biochemical, multiplex bead flow cytometry, Alexa488-MEK5. Mitogen-activated protein kinase kinase kinase 2 (Homo sapiens), Q9Y2U5. Alexa488-MEK5 binding to MEKK2 WT; actives lie on both sides. binding response (% of control), % at 10 µM. 290,000 tested, 1.1% active. AID 1531, 2009; in the data active = binding response below about 67% or above about 130%
MEKK3 PB1 HTS – modulators of MEKK3-MEK5 PB1 binding, primary screen, biochemical, wildtype MEKK3, multiplex bead flow cytometry, Alexa488-MEK5 | binding response (% of control), % at 10 µM | AID 1529, 2009 | 290,000 tested, 1.4% active | bead-based flow cytometry, Alexa488-MEK5 binding to MEKK3; actives lie on both sides; 0 = blocked by unlabeled MEK5, 100 = vehicle | Mitogen-activated protein kinase kinase kinase 3 (Homo sapiens), Q99759;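 active = binding response more than 3 SD above or below the average of its plate-row segment, actives on both sides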;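 note: Alexa488 bead fluorescence after subtracting the streptavidin-only scavenger bead signal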
Target sequence (Q99759 whole entry, looked up): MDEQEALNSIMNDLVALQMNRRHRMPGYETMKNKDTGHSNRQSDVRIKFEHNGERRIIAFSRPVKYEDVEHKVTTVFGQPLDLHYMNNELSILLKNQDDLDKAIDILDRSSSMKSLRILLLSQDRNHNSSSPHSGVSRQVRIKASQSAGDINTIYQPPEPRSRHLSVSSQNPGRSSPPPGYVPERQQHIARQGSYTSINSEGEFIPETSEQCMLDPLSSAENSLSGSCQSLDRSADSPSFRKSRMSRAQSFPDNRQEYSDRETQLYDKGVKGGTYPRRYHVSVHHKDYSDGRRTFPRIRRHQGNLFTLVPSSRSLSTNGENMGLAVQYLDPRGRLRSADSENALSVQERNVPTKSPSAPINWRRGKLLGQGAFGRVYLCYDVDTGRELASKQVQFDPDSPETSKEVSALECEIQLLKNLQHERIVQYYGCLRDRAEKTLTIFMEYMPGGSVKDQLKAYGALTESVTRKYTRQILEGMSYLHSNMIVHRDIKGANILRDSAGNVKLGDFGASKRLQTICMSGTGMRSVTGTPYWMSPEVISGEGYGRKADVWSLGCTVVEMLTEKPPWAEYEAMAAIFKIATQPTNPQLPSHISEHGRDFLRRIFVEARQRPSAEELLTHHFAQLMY
NS3 hel confirm – HCV NS3 helicase inhibitors, retest, confirmation, biochemical, Cy5 molecular beacon fluorescence, triplicate. shares compounds with HCV NS3 hel inh. NS3 helicase DNA unwinding. inhibition, % at 10.9 µM. 1,600 tested, 31% active;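 active = inhibition above the mean of all tested compounds plus 3 SD, cutoff set per campaign, cut at about 36% in these data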
DNA FID counter-2 – compounds displacing fluorescent DNA intercalator, artefact control for HCV NS3 helicase inhibitor project, biochemical, FID fluorescence, triplicate | DNA fluorescent intercalator displacement | inhibition, % at 7.9 µM | shares compounds with HCV NS3 hel inh | 1,600 tested, 4% active;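 note: 0% = vehicle and 100% = reference compound; higher means more displacement of ethidium bromide from the DNA hairpin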
* marks the source's active call; other numbers are inactive results; · = no result shown. Shown are actives, neighbours in structure and some others; about 4.1% of the full set was active somewhere. Cut-off read from the data, not from the text of the source, unless noted: active = inhibition above about 37%; inactive = the rest.

SMILES	MEKK2mut PB1 HTS	HCV NS3 hel inh	T cruzi inh	DNA FID counter-1	MEKK2 WT-MEK5	MEKK3 PB1 HTS	NS3 hel confirm	DNA FID counter-2
COc1cc(/C=C2\C(=O)ON=C2c2ccccc2)cc(Br)c1O	3	38*	2	-7	97	99	32	1
O=C(NCc1ccccn1)Nc1cc(Cl)cc(Cl)c1	8	-6	3	-3	105	104	·	·
CC1CCc2c(sc3nc(SCC(=O)O)n(-c4ccccc4)c(=O)c23)C1 (stereo not drawn)	-12	37*	11	-36	84	70	15	-16
Cc1ccc(/C(O)=C2/C(=O)C(=O)N(c3ccccn3)C2c2cccc([N+](=O)[O-])c2)cc1 (stereo not drawn)	2	48*	2	-24	103	99	28	-22
COC(=O)c1ccccc1-c1ccc(/C=N/NC(=O)c2cc3ccccc3o2)o1	-1	38*	16	-45	87	88	-5	-26
Cc1cccnc1NC(=O)Nc1cccc(Cl)c1	16	-2	-33	-7	107	107	·	·
c1cncc(-c2nc(-c3ccco3)cs2)c1	-2	6	7	-7	99	96	·	·
Cc1[nH]c2ccccc2c1/C=N/Nc1nc(Nc2ccc(F)cc2)nc(N2CCOCC2)n1	11	-82	·	-15	120	106	·	·
CN1CCN(C(c2ccc(Br)cc2)c2cc(Cl)c3cccnc3c2O)CC1 (stereo not drawn)	16	40*	21	-7	131	105	19	74*
CC1CCCN(S(=O)(=O)c2ccc(C(=O)Nc3nnc(C4=COCCO4)o3)cc2)C1 (stereo not drawn)	6	65*	0	-37	105	105	-16	-30
COc1ccc(NC(=O)CCCNC(=O)Cn2cnc3sc4c(c3c2=O)CCCC4)c(OC)c1	-2	-2	15	-46	98	100	·	·
Cc1ccc(S(=O)(=O)NCC(=O)NCCc2c[nH]c3ccccc23)cc1C	15	-10	-7	-22	113	103	·	·
Cc1cn(CC2COC(C)(C)O2)c(=O)[nH]c1=O (stereo not drawn)	10	38*	1	-13	112	114	-2	10
COc1ccc(C)cc1N(C(=O)c1ccc(F)cc1)c1nc2ccccc2s1	6	7	31	-9	98	92	·	·
COc1ccc(/C=C2\SC(=S)N(CCC(=O)Nc3cccc(C(=O)O)c3)C2=O)cc1	-1	39*	-7	-5	99	100	52*	7
CCC(C)NC(=O)C1CCN(c2nc(C)cc(C)n2)CC1 (stereo not drawn)	0	-14	-9	-1	99	99	·	·
COc1ccc(NC(=O)c2cn(CCC#N)nc2-c2cc3ccccc3o2)cc1	-4	-4	1	-16	107	107	·	·
NNC(=O)CCc1c[nH]c2ccccc12	2	2	-6	-6	97	107	·	·
CCOC(=O)CC(=O)CSc1nc2c(c(-c3cccs3)c1C#N)CCC2	21	41*	0	-9	122	105	4	-3
COc1ccc(S(=O)(=O)N2CCN=C2SCc2cccc(C)c2)cc1	0	-26	18	-18	99	101	·	·
